Measured values: ChEMBL document CHEMBL3272327, “Hypocholesterolemic activity of 1,3-bis(substituted phenoxy)-2-propanones” (J Med Chem, 1976)

Key:
[1] = tested on: Rattus norvegicus; experiment: Effect on food intake in rat at 10 mg/kg/day measured during first week (reference value: 19.1 +/- 1.7 gms); type: ADME, organism-based; settings: in vivo
Outline: (§1)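 Male rats dosed orally at 1, 5, 10 or 50 mg/kg/day in 1% CMC. Average food intake in grams per rat per week measured over a 2-week period, first and second weeks reported separately. N = 8, Student's t test against the 1% CMC control.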

[2] = tested on: Rattus norvegicus; experiment: Effect on food intake in rat at 5 mg/kg/day measured during second week (reference value: 23.4 +/- 1.8 gms); type: ADME, organism-based; settings: in vivo; outline: as §1
[3] = tested on: Rattus norvegicus; experiment: Effect on heart weight in rat at 5 mg/kg/day administered for 16 days measured 24 hrs after last drug dosage relative to total body weight (reference value: 0.37 +/- 0.04%); type: ADME, organism-based; settings: in vivo
[4] = tested on: Rattus norvegicus; experiment: Effect on kidney weight in rat at 1 mg/kg/day administered for 16 days measured 24 hrs after last drug dosage relative to total body weight (reference value: 0.92 +/- 0.04%); type: ADME, organism-based; settings: in vivo
[5] = tested on: Rattus norvegicus; experiment: Effect on spleen weight in rat at 5 mg/kg/day administered for 16 days measured 24 hrs after last drug dosage relative to total body weight (reference value: 0.55 +/- 0.12%); type: ADME, organism-based; settings: in vivo
[6] = tested on: Rattus norvegicus; experiment: Effect on spleen weight in rat at 10 mg/kg/day administered for 16 days measured 24 hrs after last drug dosage relative to total body weight (reference value: 0.55 +/- 0.12%); type: ADME, organism-based; settings: in vivo
[7] = tested on: Rattus norvegicus; experiment: Effect on brain weight in rat at 10 mg/kg/day administered for 16 days measured 24 hrs after last drug dosage relative to total body weight (reference value: 0.67 +/- 0.05%); type: ADME, organism-based; settings: in vivo
[8] = tested on: Rattus norvegicus; experiment: Effect on vas deferens and epididymis weight in rat at 5 mg/kg/day administered for 16 days measured 24 hrs after last drug dosage relative to total body weight (reference value: 0.22 +/- 0.04%); type: ADME, organism-based; settings: in vivo
[9] = tested on: Rattus norvegicus; experiment: Effect on vesicular gland weight in rat at 10 mg/kg/day administered for 16 days measured 24 hrs after last drug dosage relative to total body weight (reference value: 0.10 to 0.11%); type: ADME, organism-based; settings: in vivo
[10] = tested on: Rattus norvegicus; experiment: Hypocholesterolemic activity in rat assessed as [14C]palmitic acid level in kidney at 10 mg/kg/day administered for 1 week measured after 22 hrs on day 7 by scintillation counting analysis (reference value: 0.68 +/- 0.16%); type: functional
Outline: (§2)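 Male Sprague-Dawley rats on lab chow dosed orally once daily for 1 week at 10 mg/kg/day, suspended in 1% CMC, or given vehicle alone. On day 7, 5 μCi [1-14C]palmitic acid given orally. Killed after 22 hr; organs made into 10% water homogenates. Aliquots of 0.1 cc of homogenate, urine, blood or feces were digested and scintillation counted. Output is % of dose per tissue, N = 6.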

[11] = tested on: Rattus norvegicus; experiment: Hypocholesterolemic activity in rat assessed as [14C]palmitic acid level in lung at 10 mg/kg/day administered for 1 week measured after 22 hrs on day 7 by scintillation counting analysis (reference value: 0.53 +/- 0.15%); type: functional; outline: as §2
[12] = tested on: Rattus norvegicus; experiment: Hypocholesterolemic activity in rat assessed as [14C]palmitic acid level in chyme at 10 mg/kg/day administered for 1 week measured after 22 hrs on day 7 by scintillation counting analysis (reference value: 0.41+/- 0.17%); type: functional; outline: as §2
[13] = tested on: Rattus norvegicus; experiment: Hypocholesterolemic activity in rat assessed as [14C]palmitic acid level in feces at 10 mg/kg/day administered for 1 week measured after 22 hrs on day 7 by scintillation counting analysis (reference value: 75.52 +/- 6.21%); type: functional; outline: as §2
[14] = tested on: Rattus norvegicus; experiment: Hypocholesterolemic activity in rat assessed as [14C]palmitic acid level in blood at 10 mg/kg/day administered for 1 week measured after 22 hrs on day 7 by scintillation counting analysis (reference value: 0.11 +/- 0.06%); type: functional
[15] = tested on: Rattus norvegicus; experiment: Hypocholesterolemic activity in rat assessed as [14C]cholesterol level in spleen at 10 mg/kg/day administered for 1 week measured after 22 hrs on day 7 by scintillation counting analysis (reference value: 1.41 +/- 1.01%); type: functional
Outline: (§3)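 Male rats were dosed orally for 1 week (10 mg/kg/day) or with 1% CMC. On day 7 they received 5 μCi [4-14C]cholesterol orally and were killed after 22 hr. Organs were homogenized (10% in water); 0.1-cc aliquots of homogenate, urine, blood or feces were digested with Protosol. Samples were counted in toluene/Triton X-100 (2:1) scintillant with 0.4% PPO and 0.01% POPOP. Results are % of dose per tissue, N = 6.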

[16] = tested on: Rattus norvegicus; experiment: Effect on body weight in rat at 5 mg/kg/day administered for 16 days measured on day 7 (reference value: 173 +/- 12 gms); type: ADME, organism-based; settings: in vivo, 384 h
Outline: (§4)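 Male Sprague-Dawley rats with chow and water ad libitum. Compound suspended in 1% CMC-water and given orally by intubation needle at 11:00 a.m., 1, 5, 10 or 50 mg/kg/day, for 16 days. Body weight (g) recorded on days 0, 7 and 16. N = 8.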

[17] = tested on: Rattus norvegicus; experiment: Effect on body weight in rat at 10 mg/kg/day administered for 16 days measured on day 7 (reference value: 173 +/- 12 gms); type: ADME, organism-based; settings: in vivo, 384 h; outline: as §4
[18] = tested on: Rattus norvegicus; experiment: Effect on body weight in rat at 10 mg/kg/day administered for 16 days measured on day 16 (reference value: 233 +/- 16 gms); type: ADME, organism-based; settings: in vivo, 384 h; outline: as §4
[19] = tested on: Rattus norvegicus; experiment: Hypocholesterolemic activity in Sprague-Dawley rat assessed as serum cholesterol level at 50 mg/kg/day, po administered via intubation measured on day 4 by Liebermann-Burchard reaction (reference value: 100 +/- 7%); type: functional
[20] = tested on: Rattus norvegicus; experiment: Hypocholesterolemic activity in Sprague-Dawley rat assessed as serum cholesterol level at 1 mg/kg/day, po administered via intubation measured on day 10 by Liebermann-Burchard reaction (reference value: 100 +/- 7%); type: functional
[21] = tested on: Rattus norvegicus; experiment: Hypocholesterolemic activity in Sprague-Dawley rat assessed as serum cholesterol level at 1 mg/kg/day, po administered via intubation measured on day 16 by Liebermann-Burchard reaction (reference value: 100 +/- 8%); type: functional
[22] = tested on: Rattus norvegicus; experiment: Hypocholesterolemic activity in Sprague-Dawley rat assessed as serum cholesterol level at 50 mg/kg/day, po administered via intubation measured on day 16 by Liebermann-Burchard reaction (reference value: 100 +/- 8%); type: functional
[23] = tested on: Rattus norvegicus; experiment: Hypocholesterolemic activity in rat assessed as serum triglyceride level at 10 mg/kg/day administered for 8 days (reference value: 100 +/- 15%); type: functional
Outline: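 Male Sprague-Dawley rats dosed orally at 10 mg/kg/day in 1% CMC. Serum triglycerides were measured with a stat pack kit after 8 days of dosing. Expressed as percent of vehicle control, N = 8; Student's t test.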

[24] = tested on: Rattus norvegicus; experiment: Hypocholesterolemic activity in rat assessed as [14C]cholesterol level in blood at 10 mg/kg/day administered for 1 week measured after 22 hrs on day 7 by scintillation counting analysis (reference value: 0.01 +/- 0.01%); type: functional; outline: as §3
[25] = tested on: Rattus norvegicus; experiment: Hypocholesterolemic activity in rat assessed as [14C]palmitic acid recovery at 10 mg/kg/day administered for 1 week measured after 22 hrs on day 7 by scintillation counting analysis (reference value: 98%); type: functional; outline: as §2
[26] = tested on: Rattus norvegicus; experiment: Hypocholesterolemic activity in [14C]palmitic acid-treated rat assessed as increase in free fatty acid accumulation in liver at 10 mg/kg/day administered for 1 week by scintillation counting analysis; type: functional

Cc1ccc(OCC(=O)COc2ccc(C)cc2)cc1
Activity [1]: 18.2 g
Activity [2]: 28.8 g
Activity [3]: 0.43%
Activity [4]: 0.79%
Activity [5]: 0.44%
Activity [6]: 0.6%
Activity [7]: 0.71%
Activity [8]: 0.21%
Activity [9]: 0.11%
Activity [10]: 0.94%
Activity [11]: 0.5%
Activity [12]: 2%
Activity [13]: 63.52%
Activity [14]: 0.03%
Activity [15]: 1.86%
Activity [16]: 168 g
Activity [17]: 164 g
Activity [18]: 234 g
Activity [19]: 86%
Activity [20]: 71%
Activity [21]: 46%
Activity [22]: 44%
Activity [23]: 70%
Activity [24]: 0.01%
Activity [25]: 96.75%
Activity [26]: 10%
